# The EternaBench riboswitch data
# Assays:
# [1] = system: MS2 coat protein; assay: apparent Kd, MS2 coat protein; higher = weaker binding; RNA-MaP array
# Summary of the method: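 Binding of fluorescently labeled MS2 coat protein, at 1.5 nM to 3 μM and room temperature, was measured with or without input ligand on designed RNAs transcribed on an Illumina sequencing chip from sequenced DNA templates. Apparent Kd was defined as the median of per-cluster binding-curve fits. No design measured on fewer than 10 clusters was kept.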
# [2] = system: MS2 coat protein; assay: apparent Kd, MS2 coat protein; higher = weaker binding; RNA-MaP array; FMN 200 µM where present
# Summary of the method: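 Apparent Kd: the median of filtered binding-curve fits from single clusters. Designs were transcribed on Illumina sequencing-chip clusters by stalled E. coli RNA polymerase and titrated with SNAP-549-labelled MS2 coat protein from 0.7 or 1.5 nM, doubling to 3 µM, in 100 mM Tris-HCl pH 7.5, 80 mM KCl, 4 mM MgCl2, BSA, DTT, yeast tRNA and Tween-20. Each series ran without and then with constant ligand, and green signal was normalised to red-channel RNA signal and control-cluster median Fmax.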
# [3] = designed as: ON switch for flavin mononucleotide, no ligand
# [4] = ligand present: flavin mononucleotide, designed as: ON switch for flavin mononucleotide
# [5] = designed as: OFF switch for flavin mononucleotide, no ligand
# [6] = ligand present: flavin mononucleotide, designed as: OFF switch for flavin mononucleotide
# [7] = designed as: ON switch for tryptophan, no ligand
# [8] = ligand present: tryptophan, designed as: ON switch for tryptophan
# [9] = designed as: OFF switch for theophylline, no ligand
# [10] = ligand present: theophylline, designed as: OFF switch for theophylline
# [11] = designed as: ON switch for theophylline, no ligand
# [12] = ligand present: theophylline, designed as: ON switch for theophylline
sequence,measurement,setting,value
GAACAUGAGGAUCACCCAUGUAGACGCAGGCUAAUAGAAUCGAGAAGGGCUAUAUGGGAACGCCAGCAGGAUAUCGGAGGUCAA,apparent Kd,[1]; [3],84 nM
same,apparent Kd,[1]; [4],49.1 nM
AGGAACGAAGGAUAUGAUGAAUAGUACAUGAGGAUCACCCAUGUGGCCACCUUAGACAUCUCAGAAGGACGAUACU,apparent Kd,[1]; [5],33.6 nM
same,apparent Kd,[1]; [6],25.1 nM
CCCUCCAGAACGGCCGCCACUAAAGGGUUGUGUGCGACUCCGGAACAUGAGGAUCACCCAUGUCUUAGGACCGGGUUCCCUUCUA,apparent Kd,[1]; [7],62 nM
same,apparent Kd,[1]; [8],56.5 nM
AGUUACAUGAGGAUCACCCAUGUCCGGUUGCGAGGACCGGUACGGCCGCCACUCGGGUACAUCCCAGAAAAUACUGAAUGCCUGC,apparent Kd,[1]; [7],55.4 nM
same,apparent Kd,[1]; [8],51 nM
GUCGGCUCAGUGUAGGAUAUGUCAAAGGUCACAUGAGGAUCACCCAUGUCUCGACGCAAAUUAGGACAGAAGGACAGCCAAAGCAU,apparent Kd,[1]; [3],7.57 nM
same,apparent Kd,[1]; [4],4.97 nM
CAGACGUAGAUUACAUGAGGAUCACCCAUGUCAUACCAGAUCAGAAGGGUUCUAGAGCGUACUCAACAGGAUAUGAUAAGUCCC,apparent Kd,[1]; [3],18.3 nM
same,apparent Kd,[1]; [4],16.5 nM
UGCAGGCGAACAGGAUAUCACACAUGAGGAUCACCCAUGUAAACUACUUAAGAAAGGGAGCCUCGUGAGAAGGGUUUCUUUGGG,apparent Kd,[1]; [5],74.6 nM
same,apparent Kd,[1]; [6],60.1 nM
AGAAGCUAAUCCGGCUCAUACAUGAGGAUCACCCAUGUUUUCAGAAGGGAGUCCGUCGCACCGACUCAGGAUAUGAUUCAAGAA,apparent Kd,[1]; [3],15.6 nM
same,apparent Kd,[1]; [4],21.8 nM
GGACGGUGGUGAGGAUAUUGUCACAUGAGGAUCACCCAUGUCGUCUGGGAGCGGACUCCUCGGUCCAAGAAGGCACGACCAGCC,apparent Kd,[1]; [5],246 nM
same,apparent Kd,[1]; [6],431 nM
UUAGCACAUGAGGAUCACCCAUGUUAGGAUAUCCGUUAAUAUCAGGCAAGGUCUGAAAGGAGAAGGAACAUGAA,apparent Kd,[1]; [5],35.4 nM
same,apparent Kd,[1]; [6],67.9 nM
AAUGACAUGAGGAUCACCCAUGUCCAUCUAAGCUCGGGUCUGCAGGAUAUUCCCGUGGGAUUAGGGAAGAAGGGCAGUGAUUGU,apparent Kd,[1]; [3],14 nM
same,apparent Kd,[1]; [4],7.02 nM
UGACUGGUCGGAGGAUAUGGCAACACGUUUUCGCCAGAAGGCCGACAUGAGGAUCACCCAUGUGGGACACUAGGGCGACUUCCU,apparent Kd,[1]; [5],166 nM
same,apparent Kd,[1]; [6],35.8 nM
AAUACAAAACAUGAGGAUCACCCAUGUCCCGAGACUAAACUAAGAAGGUGACCAACCAAAAGGGUCAAGGAUAUUAGGAUCUAU,apparent Kd,[1]; [3],28.9 nM
same,apparent Kd,[1]; [4],13.4 nM
AACCACGAGUCGGCCGCCACUUGCAACUAGUUUCAGAAGCAGAAACAUGAGGAUCACCCAUGUCGAAGGACCGGGACUUUACAGG,apparent Kd,[1]; [7],23.2 nM
same,apparent Kd,[1]; [8],18.7 nM
UAGGAUUAAGGAGGAUAUCGCCAAUAAGCUUCGCGAGAAGGCCUAUAUACAUGAGGAUCACCCAUGUUUGGUUGUUAGUGUCUU,apparent Kd,[1]; [5],7.9 nM
same,apparent Kd,[1]; [6],10.6 nM
AUCACUGUGAAAGAUACCAGCGCCCUACCUAUCUUCUGUUACAUGAGGAUCACCCAUGUUCGCCCUUGGCAGCUUGAGAUGGAUC,apparent Kd,[1]; [9],49 nM
same,apparent Kd,[1]; [10],70.6 nM
UUCCUUGUCGAGAAGGAAUGGCACUUGAGGCGAUUAGGAUAUCGAUACAUGAGGAUCACCCAUGUUGUGUCUCAUAGUAUGACA,apparent Kd,[1]; [5],12 nM
same,apparent Kd,[1]; [6],12.4 nM
GAUCCACAUGAGGAUCACCCAUGUGAGGAUACCAGUACCAGAUCCUACCCUUGGCAGCCUAACCUUCAUUCAACACGAAUAAGAA,apparent Kd,[1]; [11],12.4 nM
same,apparent Kd,[1]; [12],14.3 nM
CCUUAACAUGAGGAUCACCCAUGUCUGGAUACCAGAUACAGAUAAAUCCCUUGGCAGCCAAAAUAUGAAAGAAAUAAAAUAAGAA,apparent Kd,[1]; [11],41.3 nM
same,apparent Kd,[1]; [12],48.9 nM
AUAGCAUGAGUAGGAUAUUUUGAGCGUUGUGCAAAAGAAGGACUGACCGUGAUUAUAAUAUACAUGAGGAUCACCCAUGUUACA,apparent Kd,[1]; [5],9.42 nM
same,apparent Kd,[1]; [6],8.03 nM
GGUUUACAUGAGGAUCACCCAUGUCCUGACAUGAGUUAGAAACAGGAUAUGGCGCAAGAAAAUGUCCAGAAGGGUUCAUAGCAA,apparent Kd,[1]; [3],238 nM
same,apparent Kd,[1]; [4],70.2 nM
CUGAAAGUAGAGGAUAUGUGAAUAGCAGCGAUGACAGAAGGCUACACAUGAGGAUCACCCAUGUAAUCCCGUGC,apparent Kd,[1]; [5],20.4 nM
same,apparent Kd,[1]; [6],28.1 nM
UUACAUACCUUAGGAUAUCAUCGUAGUAGGGCAAUAUAACAUGAGGAUCACCCAUGUCUCGUGCGUGAGAAGGAAGAACGUCAU,apparent Kd,[1]; [3],32.7 nM
same,apparent Kd,[1]; [4],27.8 nM
UUAGGGCGGUAGAAGGAGGAUUACAUGAGGAUCACCCAUGUGGCAGGAGGCGAGGCUCAGUUACCCUAGGAUAUACAUCAGGUU,apparent Kd,[1]; [5],24.9 nM
same,apparent Kd,[1]; [6],21.5 nM
AAGCGACGUGACGCCUACAUGAGGAUCACCCAUGUAUGAAACAGAAGGUCCCGGAACCUUUACCGGAAGGAUAUGUAUCGUGCU,apparent Kd,[1]; [5],9.18 nM
same,apparent Kd,[1]; [6],7.78 nM
GUGCAAAACCAGAAGGGACAUUAAAGGGUAAAGUCAGGAUAUGGCACAUGAGGAUCACCCAUGUAGACUAGACGCGUUAUUUUC,apparent Kd,[1]; [3],9.99 nM
same,apparent Kd,[1]; [4],9.11 nM
GGAAGGACAGUUGAUACCAGUUUCAAAGGCGGUAAUCACUACAUGAGGAUCACCCAUGUCAACCCUUGGCAGCAAUAGACCGUGG,apparent Kd,[1]; [9],18.8 nM
same,apparent Kd,[1]; [10],24 nM
AUGAGCUGAGGAUAUAUUAACCUGUACAUGAGGAUCACCCAUGUAGCGUGUAGAGUGAGAAUAGAAGGCAGACAUC,apparent Kd,[1]; [5],17.2 nM
same,apparent Kd,[1]; [6],12.8 nM
CGAAGUAGCACAGGAUAUCAUACAUGAGGAUCACCCAUGUCAAGAAACAAAUGAGAAGGGUGCAGACGGUGUUGGAGCUGUUGC,apparent Kd,[2]; [3],192 nM
same,apparent Kd,[2]; [4],26.6 nM
CUAUCGUUGCAGAAGGUUAAAUAAUUUCUCAUCAUGUUUACAUGAGGAUCACCCAUGUAUUUGUUGAAGGAUAUGCAAGUGUUG,apparent Kd,[2]; [5],8.67 nM
same,apparent Kd,[2]; [6],7.92 nM
AAGUAGAUCCGAGGAUAUACAAUCUGGAAUCGGUACAUGAGGAUCACCCAUGUAGAAGGCGGAUCUACAGGUACUAAAGUACCA,apparent Kd,[2]; [5],7.88 nM
same,apparent Kd,[2]; [6],38.8 nM
GAAGCGCUUGACAUGAGGAUCACCCAUGUUAGAUUGUUAUGUCAGGAUAUAGUCUAGAAACUAGACUAGAAGGGAUAUGCUUCU,apparent Kd,[2]; [3],300 nM
same,apparent Kd,[2]; [4],43.1 nM
AAUAACAGAGGAUAUACUAUUUUAUGUGUUUGUUAUUUUGAACAUGAGGAUCACCCAUGUAGAAGGCUGAAUGA,apparent Kd,[2]; [5],27.7 nM
same,apparent Kd,[2]; [6],28 nM
GGAGCCCAGUCAGGAUAUGUAACGCUUAGGCUGUUACAUGAGGAUCACCCAUGUUUCACCGUGAAACAGAAGGGACAUUUGGCU,apparent Kd,[2]; [3],382 nM
same,apparent Kd,[2]; [4],122 nM
UCGAAAAUGCAAGGAUAUCAAUUAUAGCUAAAUUAGACAUGAGGAUCACCCAUGUAAAUAUGGAGUGAGAAGGUGCAAUAAUUU,apparent Kd,[2]; [3],453 nM
same,apparent Kd,[2]; [4],174 nM
AGUCGGAGCAGAGGAUAUUACAUGAGGAUCACCCAUGUGGAAAAACCAAGCUGGAAACAGCAAUGUAAGAAGGCUGCUCCGACA,apparent Kd,[2]; [5],497 nM
same,apparent Kd,[2]; [6],879 nM
CUUAUGUGAGGAUAUGGUGUUGGCCACAGGGAAAAGGUCCUCCAGAAGGCACAUGAGGAUCACCCAUGUAGUGA,apparent Kd,[2]; [5],165 nM
same,apparent Kd,[2]; [6],56.3 nM
GUAGCAUGCAGGCAGGAUAUUCAUAUUAAAACAUGAGGAUCACCCAUGUAGGCCGAAAGGCCUUGGGAGAAGGGCCACAUGCUAC,apparent Kd,[2]; [3],786 nM
same,apparent Kd,[2]; [4],52.6 nM
AAUUAGGUCACAGGAUAUACAUCAUCCAUAGCUGUAGAAGGGUGUCAAAAUAAUAUCUGACAUGAGGAUCACCCAUGUUUCCAC,apparent Kd,[2]; [3],25 nM
same,apparent Kd,[2]; [4],14.5 nM
GUAAUUAAUGUAGGAUAUGCAAGGCGAACCUAAGCAGAAGGACAUGAGGAUCACCCAUGUAUUGCGGUCUGCGUUCAGAUCGCU,apparent Kd,[2]; [5],19.5 nM
same,apparent Kd,[2]; [6],49.5 nM
AUUCAGCGAGGAUAUACAGGUUCUGGGUGAGGCUCGGCGAGACAUGAGGAUCACCCAUGUAGAAGGUGCUAGCC,apparent Kd,[2]; [5],341 nM
same,apparent Kd,[2]; [6],284 nM
